From ChEMBL document CHEMBL4152372, “Novel autophagy modulators: Design and synthesis of (+)-epogymnolactam analogues and structure-activity relationship” (Bioorg Med Chem, 2018)
Activity calls are given as the source filed them. No cut-off for these calls is given here.

Experiments:
NIH3T3 [1] = assay: Induction of autophagy in mouse NIH/3T3 cells assessed as increase in LC3-2 to actin ratio at 25 to 100 uM after 4 hrs by immunoblot analysis; format: functional, cell-based
Procedure, shortened: (§1)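 Mouse embryo NIH3T3 fibroblasts seeded at 3.3 × 10^5 cells/ml at 37°C, 5% CO2; after 24 h the medium was changed and compounds added in DMSO at 25, 50 or 100 μM final. Controls were DMSO vehicle and 5 μM rapamycin. After 4 h at 37°C, cells were lysed in RIPA buffer and run on SDS-PAGE. Blots were probed for LC3, p62 and actin, and band signal ratios were quantified. Mean ± SD of triplicate.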

NIH3T3 [2] = assay: Induction of autophagy in mouse NIH/3T3 cells assessed as increase in LC3-2 to LC3-1 ratio at 25 to 100 uM after 4 hrs by immunoblot analysis; format: functional, cell-based; procedure, shortened: as §1
NIH3T3 [3] = assay: Induction of apoptosis in mouse NIH/3T3 cells assessed as cell shrinkage at 100 uM measured after 4 hrs; format: functional, cell-based
NIH3T3 [4] = assay: Induction of autophagy in mouse NIH/3T3 cells assessed as increase in LC3-2 to LC3-1 ratio after 4 hrs by immunoblot analysis; format: functional, cell-based; procedure, shortened: as §1
NIH3T3 [5] = assay: Cytotoxicity against mouse NIH/3T3 cells assessed as reduction in cell viability at 25 to 100 uM after 4 hrs by CCK8 assay; format: cell-based; details: nih3t3, 4 h
Procedure, shortened: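 NIH3T3 cells counted by trypan blue exclusion, set to 0.53 × 10^4 cells/ml, and dosed at 25, 50 or 100 μM final (DMSO 0.1%). After 4 h at 37°C under CO2, CCK-8 reagent was added and incubation continued […]. Viable cells were read as OD450 against the DMSO control, mean ± SD of triplicate.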

NIH3T3 [6] = assay: Induction of autophagy in mouse NIH/3T3 cells assessed as upregulation of p62 expression after 4 hrs by immunoblot analysis; format: functional, cell-based; procedure, shortened: as §1
NIH3T3 [7] = assay: Induction of autophagy in mouse NIH/3T3 cells assessed as increase in LC3-2 to actin ratio after 4 hrs by immunoblot analysis; format: functional, cell-based; procedure, shortened: as §1
NIH3T3 [8] = assay: Induction of autophagy in mouse NIH/3T3 cells assessed as upregulation of p62 expression after 6 hrs by immunoblot analysis; format: functional, cell-based
NIH3T3 [9] = assay: Modulation of autophagy in mouse NIH/3T3 cells assessed as effect on p62 expression at 25 to 100 uM after 4 hrs by immunoblot analysis; format: functional, cell-based; procedure, shortened: as §1
NIH3T3 [10] = assay: Induction of apoptosis in mouse NIH/3T3 cells assessed as cell shrinkage at 50 to 100 uM measured after 4 hrs; format: functional, cell-based
NIH3T3 [11] = assay: Inhibition of autophagy in mouse NIH/3T3 cells assessed as decrease in LC3-2 to actin ratio after 4 hrs by immunoblot analysis; format: functional, cell-based
Procedure, shortened: (§2)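 NIH3T3 mouse embryo fibroblasts seeded at 3.3 × 10^5 cells/ml, cultured 24 h at 37°C/5% CO2, medium changed, then given compound in DMSO at final 25, 50, 100 μM for 4 h at 37°C. DMSO vehicle control; 5 μM rapamycin positive control. Cells lysed in RIPA, SDS-PAGE immunoblot for LC3, SQSTM1/p62, actin; band signals quantified as relative ratios. Mean ± SD of triplicates.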

NIH3T3 [12] = assay: Inhibition of autophagy in mouse NIH/3T3 cells assessed as decrease in LC3-2 to LC3-1 ratio after 4 hrs by immunoblot analysis; format: functional, cell-based; procedure, shortened: as §2
NIH3T3 [13] = assay: Induction of autophagy in mouse NIH/3T3 cells assessed as upregulation of p62 expression at 25 to 100 uM after 4 hrs by immunoblot analysis; format: functional, cell-based; procedure, shortened: as §2
NIH3T3 [14] = assay: Modulation of autophagy in mouse NIH/3T3 cells assessed as effect on LC3-2 to actin ratio at 25 to 100 uM after 4 hrs by immunoblot analysis; format: functional, cell-based; procedure, shortened: as §1
NIH3T3 [15] = assay: Modulation of autophagy in mouse NIH/3T3 cells assessed as effect on LC3-2 to LC3-1 ratio at 25 to 100 uM after 4 hrs by immunoblot analysis; format: functional, cell-based; procedure, shortened: as §1

Structure (SMILES)	Activity (NIH3T3 [1])	Activity (NIH3T3 [2])	Activity (NIH3T3 [5])	further results
CCCCC1(O)NC(=O)[C@H]2O[C@H]21 (stereo partly drawn)	inactive	inactive		
CCCCCCC(=O)[C@H]1O[C@H]1C(N)=O			Toxic	Activity (NIH3T3 [3]): Active; Activity (NIH3T3 [4]): Dose-dependent effect; Activity (NIH3T3 [6]): Dose-dependent effect; Activity (NIH3T3 [7]): Dose-dependent effect
CCCC[C@]1(OC)NC(=O)[C@@H]2O[C@@H]21	inactive	inactive		
CCCC[C@@]1(O)NC(=O)[C@@H]2O[C@@H]21	Active	Active	Toxic	Activity (NIH3T3 [8]): Active; Activity (NIH3T3 [9]): inactive; Activity (NIH3T3 [10]): inactive
CCCCC(=O)[C@H]1O[C@H]1C(=O)N(C)C	inactive	inactive		
CCCCC(=O)CCC(N)=O	inactive	inactive		
CCCCCCCCC(=O)[C@H]1O[C@H]1C(N)=O			Toxic	inhibition (NIH3T3 [11]): Dose-dependent effect; inhibition (NIH3T3 [12]): Dose-dependent effect; Activity (NIH3T3 [10]): Active; Activity (NIH3T3 [13]): Active
CCCC[C@@H](O)[C@H]1O[C@H]1C(N)=O	inactive	inactive		
C/C=C/C/C=C/CCC(=O)[C@H]1O[C@H]1C(N)=O [CERULENIN]			Toxic	inhibition (NIH3T3 [11]): Dose-dependent effect; inhibition (NIH3T3 [12]): Dose-dependent effect; Activity (NIH3T3 [13]): Active
CCCCCCCCCCC(=O)[C@H]1O[C@H]1C(N)=O			Toxic	Activity (NIH3T3 [14]): inactive; Activity (NIH3T3 [15]): inactive
